Molecules are shown by their SMILES.

One may read the Ki as a measure of affinity in units of concentration, obtained from inhibition or displacement. A word on the EC50: it is the concentration needed to bring the measured effect to its halfway point. The term Kd denotes the constant that tells how readily two partners part at equilibrium. As usually defined, the Emax is the size of the effect at its maximum, as opposed to the concentration needed.

The target of series [1] is T1, Histamine H2 receptor (Homo sapiens, UniProt P25021). As to the kind of experiment: Displacement of [3H]UR-DE257 from human histamine H2 receptor stably expressed in baculovirus infected Sf9 cell membrane co-expressing RG-Salpha S incubated for 60 mins by scintillation counting analysis. The series is classed as cell membranes. In general terms: Displacement assays read how much labelled ligand stays bound in the presence of the test substance.
T1 sequence (P25021 whole entry): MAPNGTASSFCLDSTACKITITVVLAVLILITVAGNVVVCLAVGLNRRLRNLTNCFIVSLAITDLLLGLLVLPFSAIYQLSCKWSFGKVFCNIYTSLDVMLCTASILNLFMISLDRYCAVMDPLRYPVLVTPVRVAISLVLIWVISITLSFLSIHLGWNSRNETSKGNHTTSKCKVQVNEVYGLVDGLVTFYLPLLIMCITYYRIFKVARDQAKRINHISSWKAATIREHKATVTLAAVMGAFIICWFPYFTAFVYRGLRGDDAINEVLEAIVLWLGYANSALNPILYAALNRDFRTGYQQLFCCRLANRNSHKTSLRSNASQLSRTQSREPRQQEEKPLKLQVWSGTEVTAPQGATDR

Series [2] in a line: Chemical stability in pH 7.4 buffer measured at 0 to 2 weeks by HPLC analysis. The series is classed as physicochemical. To be noted: time 0-2 weeks.
The target of series [3] is T1, Histamine H2 receptor. As to the kind of experiment: Agonist activity at human histamine H2 receptor stably expressed in HEK293T cells co-expressing ARRB2 incubated for 60 mins by beta-arrestin2 recruitment assay. It counts as functional, cell-based. (In general: Activated receptors often draw arrestin, which recruitment assays turn into a signal.)
Series [4] concerns the target T1, Histamine H2 receptor. As to the kind of experiment: Agonist activity at human histamine H2 receptor stably expressed in baculovirus infected Sf9 cell membrane co-expressing RG-Salpha S incubated for 90 mins by [35S]GTPgammaS binding based liquid scintillation counting method. The series is classed as functional, cell membranes. (In general: GTPγS resists hydrolysis and so accumulates on activated G proteins.)

The target in series [5] is T2, Muscarinic acetylcholine receptor M2 (Homo sapiens, UniProt P08172).
T2 sequence (P08172 whole entry): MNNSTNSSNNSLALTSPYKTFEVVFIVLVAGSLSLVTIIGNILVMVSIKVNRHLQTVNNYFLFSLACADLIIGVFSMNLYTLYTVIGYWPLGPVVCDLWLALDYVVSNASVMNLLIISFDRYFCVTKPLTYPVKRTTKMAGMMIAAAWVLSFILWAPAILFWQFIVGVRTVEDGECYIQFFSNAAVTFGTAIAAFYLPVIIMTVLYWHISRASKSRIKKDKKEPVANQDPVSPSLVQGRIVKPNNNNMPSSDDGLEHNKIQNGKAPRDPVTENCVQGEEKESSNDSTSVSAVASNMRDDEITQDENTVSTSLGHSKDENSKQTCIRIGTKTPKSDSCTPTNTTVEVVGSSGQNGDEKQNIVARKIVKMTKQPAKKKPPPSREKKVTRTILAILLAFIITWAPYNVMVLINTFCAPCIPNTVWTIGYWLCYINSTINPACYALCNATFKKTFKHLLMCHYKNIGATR
Kind of series: Displacement of [3H]N-methylscopolamine from human muscarinic acetylcholine M2 receptor stably expressed in CHO cells by radioligand competition binding based analysis. It counts as cell-based. In short, it runs like this:
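Whole CHO cells stably expressing hM1–hM5, competed against [3H]N-methylscopolamine. Kd/applied concentrations in nM: M1 0.17/0.2, M2 0.10/0.2, M3 0.12/0.2, M4 0.052/0.1, M5 0.20/0.3.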

Series [6] addresses T1, Histamine H2 receptor. As to the kind of experiment: Agonist activity at human histamine H2 receptor stably expressed in HEK293T cells co-expressing NlucN-mGs/hH2R-NlucC assessed as induction of mini-Gs protein recruitment using furimazine as substrate measured for 45 mins by luminescence assay.
Series [7] concerns the target T3, D(3) dopamine receptor (Homo sapiens, UniProt P35462). Kind of series: Displacement of [3H]N-methylspiperone from human D3 receptor stably expressed in HEK293T cells co-expressing luciferase and CEK incubated for 140 mins by radioligand competition binding based assay. The series is classed as cell-based.
Series [8] deals with Histamine H2 receptor (Cavia porcellus) (UniProt P47747). As to the kind of experiment: Agonist activity at guinea pig histamine H2 receptor stably transfected in HEK293T cells co-expressing NlucN-mGs/gpH2R-NlucC assessed as maximum efficacy at 100 uM by mini-G protein recruitment assay relative to histamine. It counts as functional, cell-based.
Histamine H2 receptor (Cavia porcellus), sequence (P47747 whole entry): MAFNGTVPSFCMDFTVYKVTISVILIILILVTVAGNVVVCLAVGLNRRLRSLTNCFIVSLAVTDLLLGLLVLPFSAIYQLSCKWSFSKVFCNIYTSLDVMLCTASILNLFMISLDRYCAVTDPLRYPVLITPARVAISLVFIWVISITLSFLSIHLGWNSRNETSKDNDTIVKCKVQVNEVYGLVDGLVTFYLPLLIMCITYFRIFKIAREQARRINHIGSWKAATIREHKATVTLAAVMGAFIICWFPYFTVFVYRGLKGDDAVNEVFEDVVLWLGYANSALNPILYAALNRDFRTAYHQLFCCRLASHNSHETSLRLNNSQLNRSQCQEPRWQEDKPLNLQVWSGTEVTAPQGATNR
For series [9] the target is unchanged. As to the kind of experiment: Agonist activity at histamine H2 receptor in spontaneous beating guinea pig right atrium assessed as increase in heart beat at 30 uM relative to histamine. The series is classed as functional, tissue-based. The settings on record: Right cardiac atrium.
Series [10] deals with T3, D(3) dopamine receptor. As to the kind of experiment: Agonist activity at human D3 receptor stably expressed in HEK293T cells co-expressing ElucN-betaarr2 hD3R-ElucC by beta-arrestin2 recruitment assay. The series is classed as functional, cell-based.

T3 sequence (P35462 whole entry): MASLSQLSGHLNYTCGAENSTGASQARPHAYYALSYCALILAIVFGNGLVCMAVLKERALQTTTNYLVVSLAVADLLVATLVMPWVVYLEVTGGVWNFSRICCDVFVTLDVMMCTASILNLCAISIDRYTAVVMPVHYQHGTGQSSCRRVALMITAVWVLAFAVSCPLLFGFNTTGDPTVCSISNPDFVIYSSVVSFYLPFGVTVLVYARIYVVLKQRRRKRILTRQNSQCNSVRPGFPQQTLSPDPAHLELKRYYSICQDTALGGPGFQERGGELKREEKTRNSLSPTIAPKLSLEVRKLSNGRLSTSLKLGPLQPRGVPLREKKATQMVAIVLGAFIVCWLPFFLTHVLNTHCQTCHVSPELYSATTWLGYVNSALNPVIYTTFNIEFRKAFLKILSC

On to `CCCCCNC(=O)/N=C(\N)NCCCc1nnc(N)s1.O=C(O)C(F)(F)F.O=C(O)C(F)(F)F`, for which, at Histamine H2 receptor [1], the Ki was 3.02 nM. Moreover, the Stability result in [2] is reported as “Stable”. Moreover, the EC50 is 234 nM on Histamine H2 receptor [3], 25.7 nM at Histamine H2 receptor [4] and 5.75 nM at Histamine H2 receptor [6]. This molecule returned an equilibrium dissociation constant (Kd) in series [5] of 0.1 nM.
As for `C[C@@H](NC(=O)/N=C(\N)NCCCc1ncn[nH]1)c1ccccc1`, the values for the inhibitory constant (Ki) (at Histamine H2 receptor [1]; on D(3) dopamine receptor [7]; in series [5]) were 53.7 nM, more than 10000 nM and more than 10000 nM, respectively. The Emax in series [8] was found to be 86%; in [9], 115%. Moreover, the values for the concentration giving a half-maximal response (EC50) on Histamine H2 receptor [3], at D(3) dopamine receptor [10] and on Histamine H2 receptor [6] were 324 nM, more than 10000 nM and 25.7 nM, respectively. The molecule further had a Kd in series [5] of 0.1 nM.
Consider `CCCCCNC(=O)/N=C(\N)NCCCc1sc(N)nc1C`, for which, in series [5], binding was put at a Kd of 0.1 nM and the inhibition constant (Ki) was more than 10000 nM.
As to `N/C(=N\C(=O)NCc1ccccc1)NCCCc1nnc(N)s1`, on D(3) dopamine receptor [7], the Ki was 2630 nM. Further, the EC50 on D(3) dopamine receptor [10] was 1200 nM. In addition, the Kd in series [5] came out at 0.1 nM.
